Assay results: ChEMBL document CHEMBL1139844, “Synthesis and antimalarial activity of side chain modified 4-aminoquinoline derivatives” (J Med Chem, 2007)
In brackets after ≈: the same amount, converted by molar mass.

Tests used:
[1] = system: Plasmodium falciparum; test: Antiplasmodial activity against Plasmodium falciparum NF54; type: functional, organism-based
[2] = system: Mus musculus; test: Mean survival time of Swiss mice (Mus musculus) infected with Plasmodium yoelii N67 at 30 mg/kg, intraperitoneally; type: functional; settings: route intraperitoneal
In short: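 Swiss mice infected with P. yoelii N-67; test compounds at 30 mg/kg given intraperitoneally once daily on four consecutive days; saline-treated mice as controls. Mice followed for 28 days; mean survival time (± SE) counted only for mice dying within that period, with survivors beyond 28 days excluded.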

[3] = Inhibition of beta-hematin polymerization; parameters: species or system Plasmodium falciparum
[4] = system: Plasmodium yoelii; test: Antimalarial activity against Plasmodium yoelii N67 infected in Swiss mice (Mus musculus) at 30 mg/kg, intraperitoneally; type: functional; settings: route intraperitoneal
In short: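 Swiss mice infected with P. yoelii N-67, dosed ip at 30 mg/kg once daily for four consecutive days; saline-treated controls. Parasitaemia on day 4 gives % suppression = [(C − T)/C] × 100 (C, T = control, treated parasitaemia). Mean survival time counted only for mice dying within the 28-day observation period; survivors beyond 28 days excluded.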

Row | SMILES | IC50 [1] [nM] | MIC [1] [µM] | IC50 [3] [equivalents] | MST [2] [days] | Activity [4] [%]
1 | O=C1CSC(c2c(Cl)cccc2Cl)N1CCNc1ccnc2cc(Cl)ccc12 (stereo not given) | 39 | 0.55 (≈ 0.249 µg/mL) | 0.46 | 14.6 | 76.08
2 | O=C1CCSC(c2ccc(Cl)cc2)N1CCCNc1ccnc2cc(Cl)ccc12 (stereo not given) | 14 | 0.28 (≈ 0.125 µg/mL) | 0.62 | 12 | 23.5
3 | O=C1CSC(c2c(Cl)cccc2Cl)N1CCCNc1ccnc2cc(Cl)ccc12 (stereo not given) | 138 | 0.27 (≈ 0.126 µg/mL) | 0.39 | 10.6 | 40.08
4 | CC1SCN(CCCCNc2ccnc3cc(Cl)ccc23)C1=O (stereo not given) | 1290 | 5.73 (≈ 2 µg/mL) | 0.98 |  | 
5 | O=C1CCSC(c2ccc(Cl)cc2)N1CCCCNc1ccnc2cc(Cl)ccc12 (stereo not given) | 271 | 0.54 (≈ 0.249 µg/mL) | 0.76 | 13.8 | 62.32
6 | O=C1c2ccccc2SC(c2c(Cl)cccc2Cl)N1CCCCNc1ccnc2cc(Cl)ccc12 (stereo not given) | 3070 | 13.8 (≈ 7.5 µg/mL) | 0.97 |  | 
7 | O=C1c2ccccc2SCN1CCCCNc1ccnc2cc(Cl)ccc12 | 1510 | 2.51 (≈ 0.999 µg/mL) | 0.89 |  | 
8 | O=C1CSCN1CCCCNc1ccnc2cc(Cl)ccc12 | 2650 | 5.96 (≈ 2 µg/mL) | 0.91 |  | 
9 | O=C1c2ccccc2SC(c2ccc(Cl)cc2)N1CCNc1ccnc2cc(Cl)ccc12 (stereo not given) | 13 | 0.26 (≈ 0.125 µg/mL) | 0.24 | 15.2 | 81
10 | CC1SCN(CCCNc2ccnc3cc(Cl)ccc23)C1=O (stereo not given) | 2330 | 5.65 (≈ 1.9 µg/mL) | 1.02 |  | 
11 | O=C1c2ccccc2SCN1CCCNc1ccnc2cc(Cl)ccc12 | 429 | 1.3 (≈ 0.499 µg/mL) | 0.78 |  | 
12 | O=C1c2ccccc2SCN1CCNc1ccnc2cc(Cl)ccc12 | 65 | 0.68 (≈ 0.252 µg/mL) | 0.94 | 11.4 | 48.33
13 | CCN(CC)CCCC(C)Nc1ccnc2cc(Cl)ccc12 (stereo not given) [CHLOROQUINE] |  | 0.39 (≈ 0.125 µg/mL) |  | 20 | 99.99
14 | O=C1CSCN1CCCNc1ccnc2cc(Cl)ccc12 | 1650 | 3.11 (≈ 1 µg/mL) | 0.96 |  | 

Continued, in another order:

Row | IC50 [1] [nM] | MIC [1] [µM] | IC50 [3] [equivalents] | SMILES | MST [2] [days] | Activity [4] [%]
15 | 1030 | 2.02 (≈ 0.999 µg/mL) | 0.46 | O=C1c2ccccc2SC(c2ccc(Cl)cc2)N1CCCNc1ccnc2cc(Cl)ccc12 (stereo not given) |  | 
16 | 1980 | 4.08 (≈ 1.82 µg/mL) | 0.85 | O=C1CSC(c2ccc(Cl)cc2)N1CCCCNc1ccnc2cc(Cl)ccc12 (stereo not given) |  | 
17 | 4070 | 4.62 (≈ 2 µg/mL) | 0.47 | O=C1CCSC(c2ccc(Cl)cc2)N1CCNc1ccnc2cc(Cl)ccc12 (stereo not given) |  | 
18 | 3270 | 4.28 (≈ 2 µg/mL) | 0.45 | O=C1CCSC(c2c(Cl)cccc2Cl)N1CCNc1ccnc2cc(Cl)ccc12 (stereo not given) |  | 
19 | 3030 | 6.17 (≈ 2.97 µg/mL) | 0.64 | O=C1CSC(c2c(Cl)cccc2Cl)N1CCCCNc1ccnc2cc(Cl)ccc12 (stereo not given) |  | 
20 | 1680 | 3.11 (≈ 1 µg/mL) | 1.05 | CC1SCN(CCNc2ccnc3cc(Cl)ccc23)C1=O (stereo not given) |  | 
21 | 2140 | 3.25 (≈ 1 µg/mL) | 0.98 | O=C1CSCN1CCNc1ccnc2cc(Cl)ccc12 |  | 
22 | 1810 | 2.48 (≈ 0.833 µg/mL) | 0.96 | O=C1CCSCN1CCCNc1ccnc2cc(Cl)ccc12 |  | 
23 | 2190 | 9.45 (≈ 5 µg/mL) | 0.65 | O=C1c2ccccc2SC(c2c(Cl)cccc2Cl)N1CCCNc1ccnc2cc(Cl)ccc12 (stereo not given) |  | 
24 | 6150 | 10.4 (≈ 5 µg/mL) | 0.88 | O=C1CCSC(c2c(Cl)cccc2Cl)N1CCCNc1ccnc2cc(Cl)ccc12 (stereo not given) |  | 
25 | 2920 | 6.21 (≈ 2 µg/mL) | 0.99 | O=C1CCSCN1CCNc1ccnc2cc(Cl)ccc12 |  | 
26 | 1270 | 2.17 (≈ 1.1 µg/mL) | 0.95 | O=C1c2ccccc2SC(c2ccc(Cl)cc2)N1CCCCNc1ccnc2cc(Cl)ccc12 (stereo not given) |  | 
27 | 980 | 1.2 (≈ 0.502 µg/mL) | 0.75 | O=C1CSC(c2ccc(Cl)cc2)N1CCNc1ccnc2cc(Cl)ccc12 (stereo not given) |  | 
28 | 1040 | 1.16 (≈ 0.502 µg/mL) | 0.56 | O=C1CSC(c2ccc(Cl)cc2)N1CCCNc1ccnc2cc(Cl)ccc12 (stereo not given) |  | 
29 | 291 | 5.88 (≈ 3.03 µg/mL) | 0.49 | O=C1c2ccccc2SC(c2c(Cl)cccc2Cl)N1CCNc1ccnc2cc(Cl)ccc12 (stereo not given) |  | 
30 | 7150 | 15.2 (≈ 7.5 µg/mL) | 0.58 | O=C1CCSC(c2c(Cl)cccc2Cl)N1CCCCNc1ccnc2cc(Cl)ccc12 (stereo not given) |  | 
31 | 1810 | 2.86 (≈ 1 µg/mL) | 0.89 | O=C1CCSCN1CCCCNc1ccnc2cc(Cl)ccc12 |  | 
